Source: ChEMBL document CHEMBL3994574, “Novel hamamelitannin analogues for the treatment of biofilm related MRSA infections-A scaffold hopping approach” (Eur J Med Chem, 2017)

Experiments:
[1] = Inhibition of quorum sensing system in methicillin-resistant Staphylococcus aureus Mu50 assessed as potentiation of vancomycin-mediated reduction in CFU/biofilm after 24 hrs; parameters: species or system Staphylococcus aureus subsp. aureus Mu50
[2] = Inhibition of quorum sensing system in methicillin-resistant Staphylococcus aureus Mu50 assessed as potentiation of vancomycin-mediated reduction in CFU/biofilm preincubated for 20 hrs followed by vancomycin addition measured after 24 hrs; parameters: species or system Staphylococcus aureus subsp. aureus Mu50
[3] = tested on: Staphylococcus aureus subsp. aureus Mu50; assay: Inhibition of quorum sensing system in methicillin-resistant Staphylococcus aureus Mu50 assessed as potentiation of vancomycin-mediated reduction in CFU/biofilm at 100 uM after 24 hrs (reference value: 30 +/- 14%)
[4] = tested on: Staphylococcus aureus subsp. aureus Mu50; assay: Inhibition of quorum sensing system in methicillin-resistant Staphylococcus aureus Mu50 assessed as potentiation of vancomycin-mediated reduction in CFU/biofilm at 100 uM preincubated for 20 hrs followed by vancomycin addition measured after 24 hrs (reference value: 30 +/- 14%)
Staphylococcus aureus = assay: Growth inhibition of methicillin-resistant Staphylococcus aureus Mu50 after 20 hrs by broth microdilution method
In short: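 MRSA Mu50 grown in Mueller-Hinton broth at 37 °C, aerobic. MIC found in triplicate in flat-bottom 96-well plates, using a procedure from earlier work. Highest concentration tested was […].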

SMILES | EC50 [1] [µM] | EC50 [2] [µM] | inhibition [3] [%] | inhibition [4] [%] | MIC (Staphylococcus aureus) [µM]
O=C(NC[C@@H]1O[C@H](CNC(=O)c2ccccc2Cl)[C@@H](O)[C@H]1O)c1ccccc1 | 3.71 | 2.6 | 95 | 93 | > 500
O=C(NC[C@@H]1CO[C@H](CNC(=O)c2ccccc2Cl)CO1)c1ccccc1 | 13.1 | 5.57 | 91 | 95 | > 500
O=C(NC[C@@H]1CN[C@H](CNC(=O)c2ccccc2Cl)C1)c1ccccc1 |  |  | 47 | 62 | > 500
O=C(NC[C@]1(O)CO[C@H](CNC(=O)c2ccccc2Cl)[C@H]1O)c1ccccc1 | 7.98 | 0.389 | 92 | 88 | > 500
O=C(NC[C@@H]1C[C@H](CNC(=O)c2ccccc2Cl)CN1)c1ccccc1 |  |  | 50 | 54 | > 500
O=C(NC[C@H]1CN(C(=O)c2ccccc2Cl)CCO1)c1ccccc1 |  |  | 41 | -7 | > 500
O=C(NC[C@]1(O)CO[C@H](CNC(=O)c2ccccc2Cl)C1)c1ccccc1 |  |  | 65 | 21 | > 500
O=C(OC[C@H]1OC(O)[C@@](O)(COC(=O)c2cc(O)c(O)c(O)c2)[C@@H]1O)c1cc(O)c(O)c(O)c1 (stereo not given in full) [HAMAMELITANNIN] | 165 | 146 | 57 | 57 | > 500
O=C(NC[C@H]1CN(C(=O)c2ccccc2)CCO1)c1ccccc1Cl |  |  | 51 | -6 | > 500
